Results as given in ChEMBL document CHEMBL5058577, “EUbOPEN Chemogenomics Library 2 (Multiplex)” (2022).

Tested on: U2OS
Assay: Multiplex assay against U2OS
Type: toxicity, cell-based
Conditions: human
In short: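 With compound added, live cells were imaged on a CQ1 microscope at 37°C and 5% CO2; staining with Hoechst33342, BioTracker Green Microtubule Cytoskeleton Dye, MitoTracker Red and Annexin V Alexa Fluor 680 had been done at seeding. The CellPathfinder machine-learning gating scheme split cells into Hoechst high-intensity objects or normal cells, normal cells into healthy, pyknosed or fragmented nuclei, and pyknosed cells into mitotic or apoptotic. The tubulin, mitochondrial-mass and membrane-permeability phenotypes are per cents of healthy-nucleus cells.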

[1] = 12 h, 1 µM, compound concentration 1 uM, replicate 1
[2] = 12 h, 1 µM, compound concentration 1 uM, replicate 2
[3] = 12 h, 10 µM, compound concentration 10 uM, replicate 1
[4] = 12 h, 10 µM, compound concentration 10 uM, replicate 2
[5] = 24 h, 1 µM, compound concentration 1 uM, replicate 1
[6] = 24 h, 1 µM, compound concentration 1 uM, replicate 2
[7] = 24 h, 10 µM, compound concentration 10 uM, replicate 1
[8] = 24 h, 10 µM, compound concentration 10 uM, replicate 2
[9] = 48 h, 1 µM, compound concentration 1 uM, replicate 1
[10] = 48 h, 1 µM, compound concentration 1 uM, replicate 2
[11] = 48 h, 10 µM, compound concentration 10 uM, replicate 1
[12] = 48 h, 10 µM, compound concentration 10 uM, replicate 2

## Nc1nc(-c2ccco2)c2cnn(Cc3ccccc3F)c2n1
[1]
  Population Apoptotic (%): 82%
  Population Fragmented Nuclei (%): 23%
  Population Healthy Nuclei (%): 68%
  Population Hoechst High Intensity Objects (%): 1%
  Population Membrane Permeable-Phenotype (%): 4%
  Population Mitochondria Different-Phenotype (%): 2%
  Population Mitotic Cells (%): 17%
  Population Normal (%): 98%
  Population Pyknosed Nuclei (%): 8%
  Population Tubulin-Different-Phenotype (%): 3%
  Total Cell Count: 280
[2]
  Population Apoptotic (%): 92%
  Population Healthy Nuclei (%): 64%
  Population Hoechst High Intensity Objects (%): 0%
  Population Membrane Permeable-Phenotype (%): 12%
  Population Mitochondria Different-Phenotype (%): 5%
  Population Mitotic Cells (%): 7%
  Population Normal (%): 99%
  Population Pyknosed Nuclei (%): 12%
  Population Tubulin-Different-Phenotype (%): 8%
  Total Cell Count: 109
[3]
  Population Apoptotic (%): 87%
  Population Fragmented Nuclei (%): 41%
  Population Healthy Nuclei (%): 45%
  Population Hoechst High Intensity Objects (%): 5%
  Population Membrane Permeable-Phenotype (%): 10%
  Population Mitochondria Different-Phenotype (%): 4%
  Population Mitotic Cells (%): 12%
  Population Normal (%): 94%
  Population Pyknosed Nuclei (%): 12%
  Population Tubulin-Different-Phenotype (%): 7%
  Total Cell Count: 197
[4]
  Population Apoptotic (%): 77%
  Population Fragmented Nuclei (%): 20%
  Population Healthy Nuclei (%): 72%
  Population Hoechst High Intensity Objects (%): 0%
  Population Membrane Permeable-Phenotype (%): 5%
  Population Mitochondria Different-Phenotype (%): 5%
  Population Mitotic Cells (%): 22%
  Population Normal (%): 99%
  Population Pyknosed Nuclei (%): 7%
  Population Tubulin-Different-Phenotype (%): 1%
  Total Cell Count: 125
[5]
  Population Apoptotic (%): 96%
  Population Fragmented Nuclei (%): 19%
  Population Healthy Nuclei (%): 70%
  Population Hoechst High Intensity Objects (%): 1%
  Population Membrane Permeable-Phenotype (%): 4%
  Population Mitochondria Different-Phenotype (%): 1%
  Population Mitotic Cells (%): 3%
  Population Normal (%): 98%
  Population Pyknosed Nuclei (%): 9%
  Population Tubulin-Different-Phenotype (%): 2%
  Total Cell Count: 332
[6]
  Population Apoptotic (%): 84%
  Population Fragmented Nuclei (%): 18%
  Population Healthy Nuclei (%): 71%
  Population Hoechst High Intensity Objects (%): 4%
  Population Membrane Permeable-Phenotype (%): 10%
  Population Mitochondria Different-Phenotype (%): 3%
  Population Mitotic Cells (%): 15%
  Population Normal (%): 95%
  Population Pyknosed Nuclei (%): 10%
  Population Tubulin-Different-Phenotype (%): 8%
  Total Cell Count: 127
[7]
  Population Apoptotic (%): 82%
  Population Fragmented Nuclei (%): 38%
  Population Healthy Nuclei (%): 53%
  Population Hoechst High Intensity Objects (%): 5%
  Population Membrane Permeable-Phenotype (%): 7%
  Population Mitochondria Different-Phenotype (%): 3%
  Population Mitotic Cells (%): 17%
  Population Normal (%): 94%
  Population Pyknosed Nuclei (%): 7%
  Population Tubulin-Different-Phenotype (%): 5%
  Total Cell Count: 230
[8]
  Population Apoptotic (%): 90%
  Population Fragmented Nuclei (%): 19%
  Population Healthy Nuclei (%): 73%
  Population Hoechst High Intensity Objects (%): 1%
  Population Membrane Permeable-Phenotype (%): 5%
  Population Mitochondria Different-Phenotype (%): 0%
  Population Mitotic Cells (%): 9%
  Population Normal (%): 98%
  Population Tubulin-Different-Phenotype (%): 4%
  Total Cell Count: 157
[9]
  Population Apoptotic (%): 94%
  Population Fragmented Nuclei (%): 17%
  Population Healthy Nuclei (%): 74%
  Population Hoechst High Intensity Objects (%): 1%
  Population Membrane Permeable-Phenotype (%): 2%
  Population Mitochondria Different-Phenotype (%): 2%
  Population Mitotic Cells (%): 5%
  Population Normal (%): 98%
  Population Pyknosed Nuclei (%): 7%
  Population Tubulin-Different-Phenotype (%): 2%
  Total Cell Count: 462
[10]
  Population Apoptotic (%): 95%
  Population Fragmented Nuclei (%): 16%
  Population Healthy Nuclei (%): 67%
  Population Hoechst High Intensity Objects (%): 6%
  Population Membrane Permeable-Phenotype (%): 5%
  Population Mitochondria Different-Phenotype (%): 5%
  Population Mitotic Cells (%): 4%
  Population Normal (%): 93%
  Population Pyknosed Nuclei (%): 15%
  Population Tubulin-Different-Phenotype (%): 1%
  Total Cell Count: 141
[11]
  Population Apoptotic (%): 95%
  Population Fragmented Nuclei (%): 37%
  Population Healthy Nuclei (%): 51%
  Population Hoechst High Intensity Objects (%): 11%
  Population Membrane Permeable-Phenotype (%): 17%
  Population Mitochondria Different-Phenotype (%): 6%
  Population Mitotic Cells (%): 4%
  Population Normal (%): 88%
  Population Pyknosed Nuclei (%): 10%
  Population Tubulin-Different-Phenotype (%): 11%
  Total Cell Count: 252
[12]
  Population Apoptotic (%): 86%
  Population Fragmented Nuclei (%): 23%
  Population Healthy Nuclei (%): 69%
  Population Hoechst High Intensity Objects (%): 2%
  Population Membrane Permeable-Phenotype (%): 12%
  Population Mitotic Cells (%): 13%
  Population Normal (%): 97%
  Population Pyknosed Nuclei (%): 7%
  Population Tubulin-Different-Phenotype (%): 6%
  Total Cell Count: 196
